The source made the active and inactive calls. The rule behind the calls is not given here.
Assays:
Type in all cases: functional, cell-based
HCT-116 [1] = assay: Increase in intracellular oxygen content in human HCT116 cells at 5 uM after 6 hrs under hypoxic-condition by mono azo rhodamine/Nuclear-ID Red DNA staining based fluorescence assay
Summary of the method: (§1)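 HCT116 cells treated with compound for 6 h under hypoxia and loaded with the hypoxia-sensitive probe mono azo rhodamine (MAR). MAR fluoresces when its azo group is reduced in hypoxia. Nuclei were counterstained with NUCLEAR-ID Red. The value is the MAR/NUCLEAR-ID fluorescence intensity ratio, compared against a hypoxia control by significance testing.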

HCT-116 [2] = assay: Inhibition of hypoxia-induced HIF1-alpha accumulation in human HCT116 cells after 6 hrs by immunoblot analysis
Summary of the method: (§2)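 HCT116 cells incubated under hypoxia for 6 h with each compound. HIF-1α protein was detected by immunoblot with specific antibodies, using β-tubulin as loading reference.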

HCT-116 [3] = assay: Cytotoxicity against human HCT116 cells after 72 hrs by methylene blue staining based assay; conditions: HCT-116, 72 h
Summary of the method: (§3)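 HCT116 cells exposed to each analogue for 72 h. Viability read out by methylene blue staining.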

HCT-116 [4] = assay: Cytotoxicity against human HCT116 cells at 0.625 to 10 uM after 72 hrs under hypoxic condition by methylene blue staining based assay
HCT-116 [5] = assay: Increase in intracellular oxygen content in human HCT116 cells after 6 hrs under hypoxic-condition by mono azo rhodamine/ Nuclear-ID Red DNA staining based fluorescence assay; summary of the method: as §1
HCT-116 [6] = assay: Inhibition of hypoxia-induced HIF1-alpha accumulation in human HCT116 cells at 5 uM after 6 hrs by immunoblot analysis; summary of the method: as §2
HCT-116 [7] = assay: Cytotoxicity against human HCT116 cells at 0.625 to 10 uM after 72 hrs by methylene blue staining based assay; summary of the method: as §3

Row | SMILES | Activity (HCT-116 [1]) | inhibition (HCT-116 [2]) | IC50 (HCT-116 [3]) [nM] | Activity (HCT-116 [4]) | other results
1 | CO/N=C(/C(=O)OC)c1ccccc1COc1cccc(OCc2ccccc2)c1 | Active | – | – | – | –
2 | CO/N=C(/C(=O)OC)c1ccccc1COc1cccc(OCc2cc(C(F)(F)F)cc(C(F)(F)F)c2)c1 | Active | Dose-dependent effect | 1360 | Active | –
3 | CO/N=C(/C(=O)OC)c1ccccc1COc1cccc(OCc2ccc(Cl)cc2)c1 | – | Dose-dependent effect | 1620 | Active | Activity (HCT-116 [5]): Dose-dependent effect
4 | CO/N=C(\C)c1cccc(OCc2ccccc2/C(=N\OC)C(=O)OC)c1 | Active | – | – | – | –
5 | CO/N=C(/C(=O)OC)c1ccccc1COc1cccc(OCC#N)c1 | inactive | – | – | inactive | inhibition (HCT-116 [6]): inactive; Activity (HCT-116 [7]): inactive
6 | CO/N=C/c1ccc(OC)c(OCc2ccccc2/C(=N\OC)C(=O)OC)c1 | Active | – | – | – | –
7 | C=Cc1ccc(COc2cccc(OCc3ccccc3/C(=N\OC)C(=O)OC)c2)cc1 | Active | Dose-dependent effect | 1260 | Active | –
8 | CO/N=C(/C(=O)OC)c1ccccc1COc1cccc(O)c1 | Active | – | – | – | –
9 | CO/N=C/c1cccc(OCc2ccccc2/C(=N\OC)C(=O)OC)c1 | Active | – | – | – | –

From ChEMBL document CHEMBL4033710, “Synthesis and biological evaluation of kresoxim-methyl analogues as novel inhibitors of hypoxia-inducible factor (HIF)-1 accumulation in cancer cells” (Bioorg Med Chem Lett, 2017)
